Data as given in ChEMBL document CHEMBL3098034, “Synthesis and biological evaluation of α-hydroxyalkylphosphonates as new antimicrobial agents” (Bioorg Med Chem Lett, 2014).
Active and inactive are the calls of the source.

How the values were obtained:
[1] = system: Stenotrophomonas maltophilia; assay: Bactericidal activity against multidrug-resistant Stenotrophomonas maltophilia D457R after 24 hrs by CFU counting assay; assay type: functional
In short: (§1)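 MBC (lowest concentration killing the pathogen) determined per CLSI specifications, with fosfomycin, ceftriaxone, ciprofloxacin and chloramphenicol run as reference drugs; S. aureus ATCC 29213 used as quality-control strain.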

[2] = system: Bacillus cereus; assay: Bactericidal activity against Bacillus cereus ATCC 11778 after 24 hrs by CFU counting assay; assay type: functional; conditions: ATCC 11778, 24 h; in short: as §1
[3] = system: Acinetobacter haemolyticus; assay: Antibacterial activity against vancomycin-resistant Acinetobacter haemolyticus BW62 at 10 ug by disc diffusion method; assay type: functional; conditions: for zone of inhibition at 10 µg/disc: read-out: IZ
[4] = system: Acinetobacter haemolyticus; assay: Bactericidal activity against vancomycin-resistant Acinetobacter haemolyticus BW62 after 24 hrs by CFU counting assay; assay type: functional; conditions: BW62, 24 h; in short: as §1
[5] = system: Staphylococcus aureus; assay: Antibacterial activity against methicillin-resistant Staphylococcus aureus BW61 after 24 hrs by broth microdilution method; assay type: functional; conditions: BW61, 24 h
In short: (§2)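 MIC (lowest concentration preventing growth) determined per CLSI specifications, with fosfomycin, ceftriaxone, ciprofloxacin and chloramphenicol run as reference drugs; S. aureus ATCC 29213 used as quality-control strain.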

[6] = system: Pseudomonas aeruginosa; assay: Bactericidal activity against multidrug-resistant Pseudomonas aeruginosa PAO1 after 24 hrs by CFU counting assay; assay type: functional; conditions: PAO1, 24 h; in short: as §1
[7] = system: Staphylococcus aureus; assay: Antibacterial activity against Staphylococcus aureus ATCC 29213 after 24 hrs by broth microdilution method; assay type: functional; conditions: ATCC 29213, 24 h; in short: as §2
[8] = system: Staphylococcus aureus; assay: Antibacterial activity against Staphylococcus aureus ATCC 29213 at 10 ug by disc diffusion method; assay type: functional; conditions: for zone of inhibition at 10 µg/disc: read-out: IZ
[9] = system: Escherichia coli; assay: Antibacterial activity against ESBL-producing Escherichia coli BW55 at 10 ug by disc diffusion method; assay type: functional; conditions: for zone of inhibition at 10 µg/disc: read-out: IZ
[10] = system: Bacillus cereus; assay: Antibacterial activity against Bacillus cereus ATCC 11778 after 24 hrs by broth microdilution method; assay type: functional; conditions: ATCC 11778, 24 h; in short: as §2
[11] = system: Acinetobacter haemolyticus; assay: Antibacterial activity against vancomycin-resistant Acinetobacter haemolyticus BW62 after 24 hrs by broth microdilution method; assay type: functional; conditions: BW62, 24 h; in short: as §2
[12] = system: Escherichia coli; assay: Bactericidal activity against ESBL-producing Escherichia coli BW55 after 24 hrs by CFU counting assay; assay type: functional; conditions: BW55, 24 h; in short: as §1
[13] = system: Staphylococcus aureus; assay: Bactericidal activity against Staphylococcus aureus ATCC 29213 after 24 hrs by CFU counting assay; assay type: functional; conditions: ATCC 29213, 24 h; in short: as §1
[14] = system: Pseudomonas aeruginosa; assay: Antibacterial activity against multidrug-resistant Pseudomonas aeruginosa PAO1 after 24 hrs by broth microdilution method; assay type: functional; conditions: PAO1, 24 h; in short: as §2
[15] = system: Staphylococcus aureus; assay: Bactericidal activity against methicillin-resistant Staphylococcus aureus BW61 after 24 hrs by CFU counting assay; assay type: functional; conditions: BW61, 24 h; in short: as §1
[16] = system: Escherichia coli; assay: Antibacterial activity against ESBL-producing Escherichia coli BW55 after 24 hrs by broth microdilution method; assay type: functional; conditions: BW55, 24 h; in short: as §2
[17] = system: Stenotrophomonas maltophilia; assay: Antibacterial activity against multidrug-resistant Stenotrophomonas maltophilia D457R after 24 hrs by broth microdilution method; assay type: functional; in short: as §2
[18] = system: Escherichia coli; assay: Antibacterial activity against multidrug-resistant Escherichia coli BW54 at 10 ug by disc diffusion method; assay type: functional; conditions: for zone of inhibition at 10 µg/disc: read-out: IZ
[19] = system: Pseudomonas aeruginosa; assay: Antibacterial activity against multidrug-resistant Pseudomonas aeruginosa PAO1 at 10 ug by disc diffusion method; assay type: functional; conditions: for zone of inhibition at 10 µg/disc: read-out: IZ
[20] = system: Escherichia coli; assay: Bactericidal activity against multidrug-resistant Escherichia coli BW54 after 24 hrs by CFU counting assay; assay type: functional; conditions: BW54, 24 h; in short: as §1
[21] = system: Stenotrophomonas maltophilia; assay: Antibacterial activity against multidrug-resistant Stenotrophomonas maltophilia D457R at 10 ug by disc diffusion method; assay type: functional; conditions: for zone of inhibition at 10 µg/disc: read-out: IZ
[22] = system: Escherichia coli; assay: Antibacterial activity against multidrug-resistant Escherichia coli BW54 after 24 hrs by broth microdilution method; assay type: functional; conditions: BW54, 24 h; in short: as §2
[23] = system: Bacillus cereus; assay: Antibacterial activity against Bacillus cereus ATCC 11778 at 10 ug by disc diffusion method; assay type: functional; conditions: for zone of inhibition at 10 µg/disc: read-out: IZ
[24] = system: Human alphaherpesvirus 2; assay: Antiviral activity against Herpes simplex virus 2 G; assay type: functional, organism-based; conditions: Human alphaherpesvirus 2, strain G

C[C@](O)(CCl)P(=O)(Oc1ccccc1)Oc1ccccc1
256 µg/mL: MBC [6] | MBC [12] | MBC [15]
64 µg/mL: MIC [10] | MIC [11] | MIC [14] | MIC [16]
8 mm: zone of inhibition at 10 µg/disc [3] | zone of inhibition at 10 µg/disc [18]
≥ 256 µg/mL: MBC [1] | MBC [4] | MBC [13] | MBC [20]
inactive: Activity [21]
7 mm: zone of inhibition at 10 µg/disc [9] | zone of inhibition at 10 µg/disc [19]
9 mm: zone of inhibition at 10 µg/disc [8]
128 µg/mL: MBC [2] | MIC [5] | MIC [7] | MIC [17] | MIC [22]
12 mm: zone of inhibition at 10 µg/disc [23]

O=P(Oc1ccccc1)(Oc1ccccc1)[C@](O)(CCl)c1ccccc1
10 mm: zone of inhibition at 10 µg/disc [9]
64 µg/mL: MBC [1] | MBC [4] | MIC [5] | MBC [6] | MIC [7] | MIC [10] | MIC [11] | MBC [12] | MBC [13] | MIC [14] | MBC [15] | MIC [16] | MIC [17] | MBC [20] | MIC [22]
inactive: Activity [8]
9 mm: zone of inhibition at 10 µg/disc [18]
7 mm: zone of inhibition at 10 µg/disc [19] | zone of inhibition at 10 µg/disc [21] | zone of inhibition at 10 µg/disc [23]
32 µg/mL: MBC [2]
8 mm: zone of inhibition at 10 µg/disc [3]

Nc1ncnc2c1ncn2CCOCP(=O)(O)O [ADEFOVIR]
77 µM: IC50 [24]

O=C(N[C@H](CO)[C@H](O)c1ccc([N+](=O)[O-])cc1)C(Cl)Cl [CHLORAMPHENICOL]
128 µg/mL: MIC [11] | MBC [12] | MBC [15] | MIC [17] | MIC [22]
16 µg/mL: MIC [5]
64 µg/mL: MBC [2] | MBC [13]
8 µg/mL: MIC [7] | MIC [16]
0.5 µg/mL: MIC [10]
≥ 256 µg/mL: MBC [1] | MBC [4] | MBC [6] | MIC [14] | MBC [20]

CC1(C)COP(=O)([C@@](O)(CCl)c2ccc(Cl)cc2)OC1
inactive: Activity [3] | Activity [8] | Activity [18] | Activity [19] | Activity [21] | Activity [23]
64 µg/mL: MIC [5] | MIC [7] | MIC [10] | MIC [11] | MIC [16] | MIC [17] | MIC [22]
256 µg/mL: MBC [1]
128 µg/mL: MBC [2] | MBC [4] | MBC [6] | MBC [12] | MBC [13] | MIC [14] | MBC [15] | MBC [20]
7 mm: zone of inhibition at 10 µg/disc [9]

O=P(Oc1ccccc1)(Oc1ccccc1)[C@@]1(O)c2ccccc2C[C@@H]1Cl (mixture of isomers)
256 µg/mL: MBC [1] | MBC [2] | MBC [4] | MIC [5] | MBC [6] | MIC [7] | MBC [12] | MBC [13] | MBC [15] | MBC [20]
128 µg/mL: MIC [10] | MIC [11] | MIC [14] | MIC [16] | MIC [17] | MIC [22]
5 mm: zone of inhibition at 10 µg/disc [8]
8 mm: zone of inhibition at 10 µg/disc [9]
9 mm: zone of inhibition at 10 µg/disc [19]
inactive: Activity [3] | Activity [18] | Activity [21] | Activity [23]

O=P(Oc1ccccc1)(Oc1ccccc1)[C@@]1(O)CCC[C@@H]1Cl (mixture of isomers)
8 mm: zone of inhibition at 10 µg/disc [8]
128 µg/mL: MIC [10] | MIC [11] | MIC [16] | MIC [17] | MIC [22]
inactive: Activity [3] | Activity [9] | Activity [18] | Activity [19] | Activity [21] | Activity [23]
256 µg/mL: MBC [1] | MBC [2] | MBC [4] | MIC [5] | MBC [6] | MIC [7] | MBC [12] | MIC [14] | MBC [20]
≥ 256 µg/mL: MBC [13] | MBC [15]

CC1(C)COP(=O)([C@@](C)(O)CCl)OC1
inactive: Activity [3] | Activity [8] | Activity [9] | Activity [18] | Activity [19] | Activity [21] | Activity [23]

CC1(C)COP(=O)([C@@](O)(CCl)c2ccccc2)OC1
6 mm: zone of inhibition at 10 µg/disc [19]
7 mm: zone of inhibition at 10 µg/disc [23]
inactive: Activity [3] | Activity [8] | Activity [9] | Activity [18] | Activity [21]

CC1(C)COP(=O)([C@@]2(O)CCC[C@@H]2Cl)OC1
6 mm: zone of inhibition at 10 µg/disc [19] | zone of inhibition at 10 µg/disc [21]
inactive: Activity [3] | Activity [8] | Activity [9] | Activity [18] | Activity [23]

O=C(O)c1cn(C2CC2)c2cc(N3CCNCC3)c(F)cc2c1=O [CIPROFLOXACIN]
1 µg/mL: MBC [12]
256 µg/mL: MBC [1]
4 µg/mL: MBC [2] | MBC [4] | MIC [5] | MBC [6] | MIC [7] | MIC [10] | MIC [11] | MBC [13] | MIC [14] | MBC [15] | MIC [17] | MBC [20]

CO/N=C(\C(=O)N[C@@H]1C(=O)N2C(C(=O)O)=C(CSc3nc(=O)c(O)nn3C)CS[C@H]12)c1csc(N)n1 [CEFTRIAXONE]
32 µg/mL: MIC [10] | MIC [16]
≤ 0.5 µg/mL: MIC [22]
4 µg/mL: MBC [4] | MIC [5] | MIC [7] | MIC [11] | MBC [13] | MBC [15]
128 µg/mL: MBC [1] | MBC [6] | MIC [14]
0.5 µg/mL: MBC [20]
64 µg/mL: MBC [2] | MBC [12] | MIC [17]

C[C@H](Cl)[C@](O)(c1ccccc1)P1(=O)OCC(C)(C)CO1
7 mm: zone of inhibition at 10 µg/disc [21]
inactive: Activity [3] | Activity [8] | Activity [9] | Activity [18] | Activity [19] | Activity [23]

O=P(Oc1ccccc1)(Oc1ccccc1)[C@](O)(CCl)c1ccc(Cl)cc1
7 mm: zone of inhibition at 10 µg/disc [3]
128 µg/mL: MBC [4] | MBC [6] | MIC [14]
64 µg/mL: MBC [1] | MIC [11] | MBC [12] | MBC [13] | MBC [15] | MBC [20] | MIC [22]
9 mm: zone of inhibition at 10 µg/disc [8] | zone of inhibition at 10 µg/disc [18] | zone of inhibition at 10 µg/disc [23]
10 mm: zone of inhibition at 10 µg/disc [9] | zone of inhibition at 10 µg/disc [19]
11 mm: zone of inhibition at 10 µg/disc [21]
32 µg/mL: MBC [2] | MIC [5] | MIC [7] | MIC [10] | MIC [16] | MIC [17]

C[C@@H]1O[C@@H]1P(=O)(O)O [FOSFOMYCIN]
8 µg/mL: MIC [7]
32 µg/mL: MBC [2] | MIC [10] | MBC [15] | MIC [16] | MBC [20] | MIC [22]
128 µg/mL: MBC [4] | MIC [11] | MBC [12]
256 µg/mL: MBC [1] | MIC [17]
64 µg/mL: MIC [5] | MBC [6] | MBC [13] | MIC [14]
